Our source for the viability, differential viability (reversal) and inhibition values is PubChem BioAssay.

Experiment [1] is described as follows: reduced viability of SK-BR-3 breast cancer cells – cell-based, 24 h, human, pilot screen (AID 572;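 active means viability at or below 10% of carrier control in both of two separate runs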;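 further: compound exposure lasted between 18 and 24 h rather than exactly 24 h; 100% = carrier-treated control wells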). The note with it: SK-BR-3 viability, CellTiter-Glo luminescence, at 10 µM, stronger effect = lower value. Background: ATP-based viability assays read luminescence as a measure of living cells.
The nature of experiment [2]: HUVEC growth inhibition – cell-based, human, primary screen (AID 575;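 active means viability at or below 30% in both replicate assays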;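 further: 100% = median of untreated cell wells with 0.1% DMSO on each plate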). Conditions: HUVEC proliferation, CellTiter-Glo luminescence, 72 h; at 10 µM; stronger effect = lower value. The method, boiled down: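 Test system: primary human umbilical vein endothelial cells; medium: endothelial basal medium with 2% FBS plus growth supplements; dosing: 10 µM compound only; times: 72 h treatment at 37 °C; signal: CTG luminescence; read-out: % viability relative to median vehicle-well signal on each plate; control set: vehicle and MePR control wells; plate: 384-well, collagen-coated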

Experiment [3] in a line: H69AR cell proliferation blockers – human, duplicate replicates, primary screen (AID 580).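 Further: 100% = mean luminescence of untreated wells and 0% = no signal.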 The note with it: H69AR lung tumor cells viability, ATP luminescence, 72 h; at 10 µM; stronger effect = lower value.
Experiment [4] in a line: MRP1 drug-resistance reversers in H69AR cells – cell-based, doxorubicin co-treatment, pilot screen (AID 601;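 active means viability loss from added drug above about 55%, and viability with drug at most 40%, in both replicates, limit read from the data, passing the limit was not always enough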). Conditions: CellTiter-Glo, 72 h, at 10 µM; for differential viability (reversal): stronger effect = higher value.
A short description of experiment [5]: yeast transport mutant growth inhibition pilot in 384-well plates, post-Golgi transport modulator project (AID 636; in the data active means inhibition above about 31%). The note with it: absorbance 615 nm, about 18 h, stronger effect = higher value.
Experiment [6] is described as follows: growth suppression of yeast trafficking mutant, preliminary HTS, modulators of trafficking downstream of Golgi apparatus project, 1536-format plate, OD 615 nm (AID 637; in the data active means inhibition above about 30%). The note with it: yeast transport mutant growth, absorbance 615 nm, 18 h; stronger effect = higher value.
Where [7] appears, read: H69AR cells + 2 uM doxorubicin, measured here: viability with 2 uM doxorubicin, stronger effect = lower value.
The mark [8] stands for this setting: H69AR cells, compound alone cytotoxicity.

Activity calls are given as the source filed them.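 How the source made its calls, unless noted: active means viability at or under a set limit in both replicates, limit being median viability minus 3 SD (cut at about 48% in these data, passing the limit was not always enough); inconclusive means at or under the limit in just one replicate; inactive means at or above the limit in both replicates.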

A word on the viability: it is a read-out of living cells in per cent, often relative to untreated cells. Usually inhibition stands for the drop in the measured response relative to a control, in per cent. As for `CCOC(=O)CSc1nc2sc(C)c(C)c2c(=O)[nH]1`, the viability was 98% (inactive) in experiment [1]; 101% (inactive) in experiment [2]; 92.2% (inactive) in experiment [3]; 108% in experiment [4] (setting [7]); 92.2% in experiment [4] (setting [8]). Also, the differential viability (reversal) in experiment [4] (H69AR cells + 2 uM doxorubicin) is -15.3% (inactive). Moreover, the inhibition is -4.79% (inactive) in experiment [5] and 13.3% (inactive) in experiment [6].
Regarding `O=C(O)Cc1ccc(-c2ccccc2)cc1`, the viability is 112% (inactive) in experiment [1]; 84.3% (inactive) in experiment [2]; 85.7% (inactive) in experiment [3]; 86.4% in experiment [4] (setting [7]); 85.7% in experiment [4] (setting [8]). For the same compound, the differential viability (reversal) in experiment [4] (H69AR cells + 2 uM doxorubicin) is -0.76% (inactive). Also, the inhibition in experiment [5] was -2.21% (inactive); in experiment [6], 5.33% (inactive).
In the case of `O=C(Cc1cccs1)N(c1ccccc1)C1C=CS(=O)(=O)C1` (centres undefined), the viability is 118% (inactive) in experiment [1]; 107% (inactive) in experiment [2]; 106% (inactive) in experiment [3]; 76.7% in experiment [4] (setting [7]); 106% in experiment [4] (setting [8]). Further, the differential viability (reversal) in experiment [4] (H69AR cells + 2 uM doxorubicin) is 28.9% (inactive). Moreover, the figures for the inhibition in experiment [5] and in experiment [6] were -3.07% (inactive) and -1.64% (inactive), respectively.
With `Cc1cc(-c2ccccc2)nc(SCc2ccc(C(=O)O)o2)n1`, the viability in experiment [1] is 121% (inactive); in experiment [2], 103% (inactive); in experiment [3] it was 97.5% (inactive); in experiment [4] (setting [7]), 91.6%; in experiment [4] (setting [8]) it was 97.5%. Besides, in experiment [4] (H69AR cells + 2 uM doxorubicin), the differential viability (reversal) was 5.94% (inactive). The inhibition in experiment [5] was -5.6% (inactive); in experiment [6], 0.73% (inactive).
As for `CCn1c(SCC(=O)N2CCN(c3ccc(Cl)cc3)CC2)nc2ccccc2c1=O`, the viability is 96% (inactive) in experiment [1]; 77.2% (inactive) in experiment [2]; 78.6% (inactive) in experiment [3]; 91.5% in experiment [4] (setting [7]); 78.6% in experiment [4] (setting [8]). For the same compound, the differential viability (reversal) in experiment [4] (H69AR cells + 2 uM doxorubicin) is -12.9% (inactive). Further, the inhibition was 5.89% (inactive) in experiment [5] and 25.5% (inactive) in experiment [6].
As to `Cc1ccc(NC(=O)CC2C(=O)NC3CCCCC3N2C(=O)c2ccc(F)cc2)cc1C` (centres undefined), the viability in experiment [1] is 108% (inactive); in experiment [2], 100% (inactive); in experiment [3], 101% (inactive); in experiment [4] (setting [7]) it was 88.5%; in experiment [4] (setting [8]), 101%. Further, in experiment [4] (H69AR cells + 2 uM doxorubicin), the differential viability (reversal) was 12.5% (inactive). Further, the inhibition in experiment [5] was -2.47% (inactive); in experiment [6], 3.11% (inactive).
`C/C(=C\c1ccco1)C1C(C#N)=C(N)OC2=C1C(=O)CC(C)(C)C2` (centres undefined): the viability in experiment [1] is 110% (inactive); in experiment [2], 108% (inactive); in experiment [3], 80.1% (inactive); in experiment [4] (setting [7]) it was 89.2%; in experiment [4] (setting [8]), 80.1%. Moreover, in experiment [4] (H69AR cells + 2 uM doxorubicin), the differential viability (reversal) was -9.17% (inactive). Moreover, the inhibition in experiment [5] was -7.43% (inactive); in experiment [6], 1.09% (inactive).
`CC1(C)O[C@@H]2C[C@H]3[C@@H]4C[C@H](F)C5=CC(=O)CC[C@]5(C)[C@H]4[C@@H](O)C[C@]3(C)[C@]2(C(=O)CO)O1`: the viability was 104% (inactive) in experiment [1]; 107% (inactive) in experiment [2]; 95.2% (inactive) in experiment [3]; 97.7% in experiment [4] (setting [7]); 95.2% in experiment [4] (setting [8]). In addition, the differential viability (reversal) in experiment [4] (H69AR cells + 2 uM doxorubicin) is -2.5% (inactive). For the same compound, the inhibition in experiment [5] is -5.45% (inactive); in experiment [6] it was -0.5% (inactive).
On to `CCC(CC)C1C(C#N)=C(N)Oc2n[nH]c(C)c21` (centres undefined), for which the viability in experiment [1] is 85% (inactive); in experiment [2], 91.9% (inactive); in experiment [3], 24.9% (active); in experiment [4] (setting [7]), 69.6%; in experiment [4] (setting [8]) it was 24.9%. Further, the differential viability (reversal) in experiment [4] (H69AR cells + 2 uM doxorubicin) was -44.6% (inactive). Further, the figures for the inhibition in experiment [5] and in experiment [6] were -6.22% (inactive) and -0.18% (inactive), respectively.
Take `CCOC(=O)C1CCCN(C(=O)c2cc3c(-c4cccc(OC)c4)nn(C)c3s2)C1` (centres undefined): the viability in experiment [1] is 115% (inactive); in experiment [2], 56.1% (inactive); in experiment [3], 13.2% (active); in experiment [4] (setting [7]), 82.2%; in experiment [4] (setting [8]), 13.2%. For the same compound, the differential viability (reversal) in experiment [4] (H69AR cells + 2 uM doxorubicin) is -69% (inactive). Also, the inhibition is -8.13% (inactive) in experiment [5] and 1.64% (inactive) in experiment [6].
As to `CN(CC(=O)N1CCCc2c1c(=O)oc1ccc(O)cc21)Cc1ccccc1`, the viability was 95% (inactive) in experiment [1]; 87.6% (inactive) in experiment [2]; 90% (inactive) in experiment [3]; 93.3% in experiment [4] (setting [7]); 90% in experiment [4] (setting [8]). In addition, the differential viability (reversal) in experiment [4] (H69AR cells + 2 uM doxorubicin) was -3.29% (inactive). Also, the results for the inhibition in experiment [5] and in experiment [6] were -7.3% (inactive) and 0.36% (inactive), respectively.
With `CC(NCCc1ccc(O)cc1)C(O)c1ccc(O)cc1` (centres undefined), the viability in experiment [1] is 99% (inactive); in experiment [2], 101% (inactive); in experiment [3], 99.4% (inactive); in experiment [4] (setting [7]), 92.3%; in experiment [4] (setting [8]), 99.4%. Further, in experiment [4] (H69AR cells + 2 uM doxorubicin), the differential viability (reversal) is 7.11% (inactive). Moreover, the results for the inhibition in experiment [5] and in experiment [6] were -2.73% (inactive) and 0.67% (inactive), respectively.
`Cc1cc(=O)oc2ccc(OCC(=O)N(Cc3ccc(F)cc3)Cc3ccco3)cc12`: the viability was 91% (inactive) in experiment [1]; 50.9% (inactive) in experiment [2]; 72% (inactive) in experiment [3]; 60.5% in experiment [4] (setting [7]); 72% in experiment [4] (setting [8]). In addition, the differential viability (reversal) in experiment [4] (H69AR cells + 2 uM doxorubicin) is 11.6% (inactive). Also, the inhibition in experiment [5] is -2.47% (inactive); in experiment [6] it was -9.35% (inactive).
Take `CN(C)c1ccc(C=NCC2(O)CCOC(C)(C)C2)cc1` (centres undefined): the viability in experiment [1] was 91% (inactive); in experiment [2] it was 91.8% (inactive); in experiment [3], 89.2% (inactive); in experiment [4] (setting [7]), 88.9%; in experiment [4] (setting [8]), 89.2%. Further, the differential viability (reversal) in experiment [4] (H69AR cells + 2 uM doxorubicin) is 0.32% (inactive). For the same compound, the inhibition is -7.67% (inactive) in experiment [5] and 3.27% (inactive) in experiment [6].
On to `CCOC(=O)c1cnc(C(C)(C)C)[nH]c1=O`, for which the viability is 106% (inactive) in experiment [1]; 102% (inactive) in experiment [2]; 95.8% (inactive) in experiment [3]; 88% in experiment [4] (setting [7]); 95.8% in experiment [4] (setting [8]). In addition, the differential viability (reversal) in experiment [4] (H69AR cells + 2 uM doxorubicin) was 7.84% (inactive). The inhibition was -6.22% (inactive) in experiment [5] and -0.91% (inactive) in experiment [6].
On to `CCOC(=O)c1c(C)[nH]c(C)c1C(=O)COC(=O)CNC(=O)c1ccc(OCC)cc1`, for which the viability was 96% (inactive) in experiment [1]; 77.9% (inactive) in experiment [2]; 88.3% (inactive) in experiment [3]; 84.2% in experiment [4] (setting [7]); 88.3% in experiment [4] (setting [8]). In addition, the differential viability (reversal) in experiment [4] (H69AR cells + 2 uM doxorubicin) was 4.05% (inactive). The inhibition in experiment [5] is -2.34% (inactive); in experiment [6], -0.66% (inactive).
In the case of `Cc1ccc(-n2ncc3c(=O)n(CC(=O)N4CCCc5ccccc54)cnc32)cc1C`, the viability is 82% (inactive) in experiment [1]; 60.5% (inactive) in experiment [2]; 90.8% (inactive) in experiment [3]; 101% in experiment [4] (setting [7]); 90.8% in experiment [4] (setting [8]). Also, the differential viability (reversal) in experiment [4] (H69AR cells + 2 uM doxorubicin) was -10% (inactive). In addition, the inhibition in experiment [5] was 6.08% (inactive); in experiment [6], -2.73% (inactive).
For `C=CCN(CC=C)C(=O)c1ccncc1`, the viability was 115% (inactive) in experiment [1]; 92.8% (inactive) in experiment [2]; 102% (inactive) in experiment [3]; 104% in experiment [4] (setting [7]); 102% in experiment [4] (setting [8]). Moreover, in experiment [4] (H69AR cells + 2 uM doxorubicin), the differential viability (reversal) was -2.84% (inactive). The results for the inhibition in experiment [5] and in experiment [6] were 0.68% (inactive) and -4.84% (inactive), respectively.
